Results from different studies.
Compare with care: the assays were run in different laboratories.
Sample: plasma

O=C(Nc1cc(F)c(F)c(F)c1)c1ccc(F)c(S(=O)(=O)NCc2cccc(B(O)O)c2)c1
AUC(0-t) (male Sprague-Dawley rat; intravenous; 2 mg/kg): 242 ng·h/mL

CCc1cc(OC)c2nccc(N3CCc4c(cc(Cn5ccnc5)cc4-c4cn(C)nc4C(F)(F)F)C3=O)c2c1
AUC(0-t) (male Sprague-Dawley rat; intravenous; 3 mg/kg): 952 ng·h/mL

C=CC(=O)N1CC2CC(n3nc(-c4ccc(C(=O)Nc5ccccn5)cc4)c4c(N)ncnc43)CC2C1 (stereo not shown)
AUC(0-t) (male Wistar rat; oral; 100 mg/kg): 13200 ng·h/mL

COc1ccc2c(Cc3ccccc3F)c3[n+](cc2c1OC)CCc1cc2c(cc1-3)OCO2.[Br-]
AUC(0-t) (rat; intravenous; 5 mg/kg): 113 ng·h/mL

Cc1c(-c2ccccc2)cccc1N1C(=O)c2cc(CN[C@H](C(=O)O)C(C)O)c(OCc3cccc(C#N)c3)cc2C1=O (stereo partly shown)
AUC(0-t) (Sprague-Dawley rat; oral; 50 mg/kg): 75 ng·h/mL

COc1ccc(C(C)=O)c(O)c1
AUC(0-t) (male Sprague-Dawley rat; oral; 100 mg/kg): 33600 ng·h/mL

COc1ccc2c(Cc3ccccc3F)c3n(c(=O)c2c1OC)CCc1cc2c(cc1-3)OCO2
AUC(0-t) (rat; intravenous; 5 mg/kg): 22700 ng·h/mL

COc1nc(-c2cc(C)c(N[C@@H](C)c3cc(F)cc(F)c3)nn2)ccc1-n1cnc(C)c1
AUC(0-t) (male Sprague-Dawley rat; intravenous; 1 mg/kg; single dose): 6350 ng·h/mL

C[C@H](Nc1ncnc2[nH]cnc12)c1cc2cccc(Cl)c2c(=O)n1-c1ccccc1
AUC(0-t) (male Wistar rat; oral; 25 mg/kg; single dose): 9340 ng·h/mL

N#Cc1ccc(Nc2nc(N)cc(Oc3c(F)cc(-c4ccc(C#N)cc4)cc3F)n2)cc1
AUC(0-t) (Sprague-Dawley rat; oral; 5 mg/kg): 74 ng·h/mL

Cc1nc(-c2cnc(NC(C)C)n(C)c2=O)ccc1Oc1ccnc(-c2cnn(C)c2)c1
AUC(0-t) (male Sprague-Dawley rat; intravenous; 1 mg/kg): 21500 ng·h/mL

CCOC(=O)[C@@]12C[C@@H]1[C@@H](n1ccc3c(NC)nc(C#Cc4ccc(Cl)s4)nc31)[C@H](O)[C@@H]2O
AUC(0-t) (male Sprague-Dawley rat; oral; 3 mg/kg): 170 ng·h/mL

CCc1cc(C(=O)NC)c2nccc(N3CCc4c(cc(Cn5ccnc5)cc4-c4cn(C)nc4C(F)(F)F)C3=O)c2c1
AUC(0-t) (male Sprague-Dawley rat; oral; 50 mg/kg; single dose): 11100 ng·h/mL
